The text below walks through data of ChEMBL document CHEMBL1138697, “Development of a new class of potential antiatherosclerosis agents: NO-donor antioxidants” (Bioorg Med Chem Lett, 2004).

The species entered for assay [1] is Rattus norvegicus. As to the kind of experiment: Vasodilating activity in rat aorta strip in presence of 1H-[1,2,4]oxadiazolo[4,3-a]quinoxalin-1-one (ODQ). Type of assay: functional, organism-based. The essentials: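 Rat aortic strips were precontracted with 1 μM L-phenylephrine. ODQ 1 μM was added to the bath at least 5 min before contraction, in a separate series of experiments, and relaxation was then measured.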

The species entered for assay [2] is Rattus norvegicus. As to the kind of experiment: Tested for inhibition of ferrous salt/ascorbate induced lipidic peroxidation of membrane lipid of rat hepatocytes. It counts as functional. Conditions: Hepatocyte. The essentials: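 Rat liver microsomes (male Wistar, 200-250 g) were prepared by differential centrifugation and used at 2 mg prot/mL. Incubation was at 37°C, pH 7.4, Tris-HCl/KCl, with 100 μM ascorbate and compounds in DMSO (≤5%). TBARS were read at 543 nm against an MDA standard, using the 30-min plateau. IC50 came from % inhibition vs control by non-linear regression.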

The species entered for assay [3] is Rattus norvegicus. The assay can be described thus: Vasodilating activity in rat aorta strip in absence of 1H-[1,2,4]oxadiazolo[4,3-a]quinoxalin-1-one (ODQ). Type of assay: functional, organism-based. The essentials:
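Rat aortic strips were precontracted with 1 μM L-phenylephrine and relaxation was measured. The method follows an earlier published procedure with minor changes.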

On to `O=S(=O)(c1ccccc1)c1c(OCCCc2ccc(O)cc2)no[n+]1[O-]`, for which the EC50 in the assay filed under Rattus norvegicus [1] is 360 nM; in the assay listed under Rattus norvegicus [3], 10 nM. Moreover, the IC50 in the assay filed under Rattus norvegicus [2] is 47000 nM.
For `O=[N+]([O-])OCCCc1ccc(O)cc1`, the concentration for half-maximal inhibition (IC50) in the assay filed under Rattus norvegicus [2] was 143000 nM. In addition, the EC50 in the assay listed under Rattus norvegicus [3] amounted to 1000 nM.
Turning to `Cc1c(C)c2c(c(C)c1O)CCC(C)(COc1no[n+]([O-])c1S(=O)(=O)c1ccccc1)O2` (stereo unspecified), the EC50 is 670 nM in the assay listed under Rattus norvegicus [1] and 40 nM in the assay filed under Rattus norvegicus [3]. The IC50 in the assay filed under Rattus norvegicus [2] amounted to 490 nM.
For `CCOc1no[n+]([O-])c1S(=O)(=O)c1ccccc1`, in that order: 1200 nM, 10 nM and 110000 nM.
Take `Cc1c(C)c2c(c(C)c1O)CCC(C)(COCCCO[N+](=O)[O-])O2` (stereo unspecified): the IC50 in the assay filed under Rattus norvegicus [2] came to 150 nM. This molecule came in with an EC50 in the assay filed under Rattus norvegicus [3] of 1200 nM.
As to `Cc1ccc(O)cc1` [p-CRESOL], the IC50 in the assay listed under Rattus norvegicus [2] came out at 290000 nM.
Same read-out and setting: as for `Cc1c(C)c2c(c(C)c1O)CCC(C)(C)O2` [APC-100], the figure is 170 nM.
For `CC(C)(C)c1cc(CCCO[N+](=O)[O-])cc(C(C)(C)C)c1O`, the IC50 in the assay filed under Rattus norvegicus [2] was determined as 2000 nM. Also, a half-maximal response in the assay listed under Rattus norvegicus [3] (EC50) required 40000 nM.
`Cc1cc(C(C)(C)C)c(O)c(C(C)(C)C)c1` [BUTYLATED HYDROXYTOLUENE]: in the assay filed under Rattus norvegicus [2], the IC50 is 1700 nM.
Turning to `CC(C)(C)c1cc(CCCOc2no[n+]([O-])c2S(=O)(=O)c2ccccc2)cc(C(C)(C)C)c1O`, the concentration giving a half-maximal response (EC50) stood at 4800 nM in the assay filed under Rattus norvegicus [1] and 110 nM in the assay filed under Rattus norvegicus [3]. Besides, in the assay listed under Rattus norvegicus [2], the IC50 is 2000 nM.
